Drawing on ChEMBL document CHEMBL3352447, “Structural development studies of PPARs ligands based on tyrosine scaffold” (Eur J Med Chem, 2015), this text covers EC50 and Emax for 18 compounds.

Structures are written as SMILES. The source made the active and inactive calls. No cut-off for these calls is given here.

Common to all, as to type: cell-based
For assay [1], the target named is T1, Peroxisome proliferator-activated receptor delta (Homo sapiens, UniProt Q03181).
T1 sequence (Q03181 whole entry): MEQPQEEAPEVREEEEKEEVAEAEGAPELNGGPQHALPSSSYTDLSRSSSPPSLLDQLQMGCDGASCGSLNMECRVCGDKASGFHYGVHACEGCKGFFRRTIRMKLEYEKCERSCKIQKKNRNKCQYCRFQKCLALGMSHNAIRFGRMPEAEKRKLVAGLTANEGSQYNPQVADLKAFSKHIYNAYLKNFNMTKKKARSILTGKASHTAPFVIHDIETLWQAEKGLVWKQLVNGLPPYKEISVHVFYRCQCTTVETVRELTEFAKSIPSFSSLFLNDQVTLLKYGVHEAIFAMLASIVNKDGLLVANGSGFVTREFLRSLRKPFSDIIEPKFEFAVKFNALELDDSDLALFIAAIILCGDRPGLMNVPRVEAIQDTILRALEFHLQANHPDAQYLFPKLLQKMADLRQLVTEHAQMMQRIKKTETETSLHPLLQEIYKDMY
Nature of the assay: Agonist activity at human GAL4-PPARdelta ligand binding domain expressed in human HepG2 cells by luciferase reporter gene assay. On the technique in general: A reporter such as luciferase makes a cellular process visible.

For assay [2], the target named is T2, Peroxisome proliferator-activated receptor alpha (Homo sapiens, UniProt Q07869).
T2 sequence (Q07869 whole entry): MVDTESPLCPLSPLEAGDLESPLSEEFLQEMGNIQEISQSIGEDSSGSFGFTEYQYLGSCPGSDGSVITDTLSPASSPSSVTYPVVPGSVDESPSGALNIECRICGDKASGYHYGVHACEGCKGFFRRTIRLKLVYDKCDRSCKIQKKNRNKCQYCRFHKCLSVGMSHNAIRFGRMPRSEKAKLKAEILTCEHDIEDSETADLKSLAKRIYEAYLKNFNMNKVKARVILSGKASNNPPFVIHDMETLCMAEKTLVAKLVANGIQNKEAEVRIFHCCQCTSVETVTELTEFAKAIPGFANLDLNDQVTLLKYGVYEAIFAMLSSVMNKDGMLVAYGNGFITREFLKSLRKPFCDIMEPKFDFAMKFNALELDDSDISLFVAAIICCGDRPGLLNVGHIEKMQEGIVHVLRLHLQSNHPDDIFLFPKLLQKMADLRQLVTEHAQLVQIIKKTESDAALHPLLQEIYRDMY
Nature of the assay: Agonist activity at human GAL4-PPARalpha ligand binding domain expressed in human HepG2 cells by luciferase reporter gene assay. An outline of the steps:
(§1)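 HepG2 cells grown in MEM with 10% heat-inactivated FBS, penicillin/streptomycin, 37 °C, 5% CO2. 10^5 cells/well seeded, transfected after 24 h by calcium phosphate with Gal4-PPAR LBD expression plasmid (30 ng), pGal5TKpGL3 luciferase reporter (100 ng) and pCMVbgal (250 ng). Ligand added 4 h post-transfection for 20 h, in triplicate. Luciferase read in cell extracts, with β-galactosidase measured using ONPG.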

In assay [3] the target is T3, Peroxisome proliferator-activated receptor gamma (Homo sapiens) (UniProt P37231).
T3 sequence (whole entry): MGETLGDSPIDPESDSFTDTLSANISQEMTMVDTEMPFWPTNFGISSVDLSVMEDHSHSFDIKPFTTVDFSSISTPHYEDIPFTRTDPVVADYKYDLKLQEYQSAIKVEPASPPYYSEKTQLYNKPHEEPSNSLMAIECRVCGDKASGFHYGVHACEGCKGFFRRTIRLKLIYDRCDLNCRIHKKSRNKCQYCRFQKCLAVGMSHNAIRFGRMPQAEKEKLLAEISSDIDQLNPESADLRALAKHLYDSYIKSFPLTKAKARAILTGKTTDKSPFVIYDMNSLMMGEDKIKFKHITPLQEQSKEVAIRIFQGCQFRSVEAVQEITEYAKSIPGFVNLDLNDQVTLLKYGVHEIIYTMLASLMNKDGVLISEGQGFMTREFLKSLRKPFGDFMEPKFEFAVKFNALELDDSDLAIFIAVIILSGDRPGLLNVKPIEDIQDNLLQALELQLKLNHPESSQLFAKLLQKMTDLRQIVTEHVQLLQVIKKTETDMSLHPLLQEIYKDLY
As to the kind of experiment: Agonist activity at human GAL4-PPARgamma ligand binding domain expressed in human HepG2 cells assessed as maximum fold induction by luciferase reporter gene assay relative to rosiglitazone. The procedure, abridged:
as §1

In assay [4] the target is T4, Peroxisome proliferator-activated receptor gamma (Homo sapiens, UniProt P37231).
T4 sequence (P37231 whole entry): T3 sequence (whole entry)
As to the kind of experiment: Agonist activity at human GAL4-PPARgamma ligand binding domain expressed in human HepG2 cells by luciferase reporter gene assay. The procedure, abridged:
as §1

Assay [5] addresses T5, Peroxisome proliferator-activated receptor alpha (Homo sapiens) (UniProt Q07869).
T5 sequence (whole entry): T2 sequence (Q07869 whole entry)
As to the kind of experiment: Agonist activity at human GAL4-PPARalpha ligand binding domain expressed in human HepG2 cells assessed as maximum fold induction by luciferase reporter gene assay relative to Wy-14643. An outline of the steps:
as §1

In general, EC50 refers to the concentration that produces a half-maximal response. Turning to `C/C(=C\C(=O)c1ccccc1)NC(Cc1ccc(OCCCOc2ccc(/N=N/c3ccc([N+](=O)[O-])cc3)cc2)cc1)C(=O)O` (stereo not given), the EC50 entry was “Not Active” in assay [1], “Not Active” in assay [2] and 29 nM in assay [4] (read-out: EC50). Also, the Emax in assay [3] is 54%.
For `C/C(=C\C(=O)c1ccccc1)NC(Cc1ccc(OCCOc2ccc(/C=C/c3ccc(C(F)(F)F)cc3)cc2)cc1)C(=O)O` (stereo not given), the EC50 result in assay [1] is “Not Active”; in assay [2], “Not Active”; in assay [4] (read-out: EC50) it was 84 nM. The Emax in assay [3] was 69%.
As to `COc1ccc(/N=N/c2ccc(OCCCOc3ccc(CC(N/C(C)=C/C(=O)c4ccccc4)C(=O)O)cc3)cc2)cc1` (stereo not given), the EC50 entry in assay [1] and in assay [2] was “Not Active” each time. In assay [3], the Emax turned out to be 24%.
As to `Cc1cccc(Nc2cc(Cl)nc(SCC(=O)O)n2)c1C` [PIRINIXIC ACID], in assay [3], the Emax entry is “inactive”. For the same compound, the EC50 entry in assay [4] (hepg2) was “Not Active”.
For `CC(=O)/C=C(\C)NC(Cc1ccc(OCCOc2ccc(/C=C/c3ccccc3)cc2)cc1)C(=O)O` (stereo not given), the EC50 entry in assay [1] was “Not Active”; in assay [2] it was “Not Active”; in assay [4] (read-out: EC50), 250 nM. For the same compound, the Emax in assay [3] was determined as 61%.
On to `C/C(=C\C(=O)c1ccccc1)NC(Cc1ccc(OCCOc2ccc(/C=C/c3ccccc3)cc2)cc1)C(=O)O` (stereo not given), for which the EC50 entry in assay [1] is “Not Active”; in assay [4] (read-out: EC50), 12 nM. Moreover, the Emax was 75% in assay [3] and 20% in assay [5].
In the case of `C/C(=C\C(=O)c1ccccc1)NC(Cc1ccc(OCCOc2ccc(/C=C/c3ccc(Cl)cc3)cc2)cc1)C(=O)O` (stereo not given), the figures for the EC50 result in assay [1], in assay [2] and in assay [4] (read-out: EC50) were “Not Active”, “Not Active” and 26 nM, respectively. In addition, the Emax in assay [3] was determined as 50%.
With `C/C(=C\C(=O)c1ccccc1)NC(Cc1ccc(OCCCOc2ccc(/C=C/c3ccc(C(F)(F)F)cc3)cc2)cc1)C(=O)O` (stereo not given), the EC50 entry in assay [1] was “Not Active”; in assay [2] it was “Not Active”; in assay [4] (read-out: EC50), 32 nM. The Emax in assay [3] was determined as 46%.
Turning to `C/C(=C\C(=O)c1ccccc1)NC(Cc1ccc(OCCCOc2ccc(/N=N/c3ccccc3)cc2)cc1)C(=O)O` (stereo not given), the EC50 entry is “Not Active” in assay [1] and 1370 nM in assay [4] (read-out: EC50). The Emax in assay [3] amounted to 31%; in assay [5] it was 8%.
For `C/C(=C\C(=O)c1ccccc1)NC(Cc1ccc(OCCCOc2ccc(/N=N/c3ccc(Cl)cc3)cc2)cc1)C(=O)O` (stereo not given), the values for the EC50 entry in assay [1], in assay [2] and in assay [4] (read-out: EC50) were “Not Active”, “Not Active” and 47 nM, respectively. The Emax in assay [3] is 59%.
With `C/C(=C\C(=O)c1ccccc1)NC(Cc1ccc(OCCOc2ccc(/N=N/c3ccc(Cl)cc3)cc2)cc1)C(=O)O` (stereo not given), the half-maximal effective concentration (EC50) entry is “Not Active” in assay [1], “Not Active” in assay [2] and 39 nM in assay [4] (read-out: EC50). In addition, the Emax in assay [3] amounted to 52%.
`C/C(=C\C(=O)c1ccccc1)NC(Cc1ccc(OCCCOc2ccc(/C=C/c3ccccc3)cc2)cc1)C(=O)O` (stereo not given): the EC50 entry in assay [1] was “Not Active”; in assay [4] (read-out: EC50), 47 nM. For the same compound, the Emax in assay [3] amounted to 65%; in assay [5], 9%.
As for `O=C(/C=C/c1ccccc1)NC(Cc1ccc(OCCOc2ccc(/C=C/c3ccccc3)cc2)cc1)C(=O)O` (stereo not given), the EC50 result was “Not Active” in assay [1], “Not Active” in assay [2] and 640 nM in assay [4] (read-out: EC50). Besides, in assay [3], the Emax came to 45%.
For the compound `C/C(=C\C(=O)c1ccccc1)NC(Cc1ccc(OCCOc2ccc(/N=N/c3ccccc3)cc2)cc1)C(=O)O` (stereo not given), the EC50 entry in assay [1] was “Not Active”; in assay [2], “Not Active”; in assay [4] (read-out: EC50), 183 nM. For the same compound, the Emax in assay [3] was 54%.
For the compound `C/C(=C\C(=O)c1ccccc1)NC(Cc1ccc(OCCOc2ccc(/C=C/c3ccc(C)cc3)cc2)cc1)C(=O)O` (stereo not given), the 50% effective concentration (EC50) entry was “Not Active” in assay [1], “Not Active” in assay [2] and 21 nM in assay [4] (read-out: EC50). Moreover, the Emax in assay [3] worked out at 77%.
On to `C/C(=C\C(=O)c1ccccc1)NC(Cc1ccc(OCCCOc2ccc(/C=C/c3ccc(Cl)cc3)cc2)cc1)C(=O)O` (stereo not given), for which the figures for the EC50 entry in assay [1], in assay [2] and in assay [4] (read-out: EC50) were “Not Active”, “Not Active” and 12 nM, respectively. Besides, the Emax in assay [3] was 56%.
As for `CCCc1c(OCCCOc2ccc(OCC(=O)O)cc2)ccc(C(C)=O)c1O`, the EC50 entry in assay [2] and in assay [4] (hepg2) was “Not Active” each time.
In the case of `CN(CCOc1ccc(CC2SC(=O)NC2=O)cc1)c1ccccn1` (stereo not given) [ROSIGLITAZONE], the EC50 result in assay [2] is “Not Active”. Further, in assay [5], the Emax result is “inactive”.
